This passage reports cytotoxicity results from ChEMBL document CHEMBL4513216, “Probing the Open Global Health Chemical Diversity Library for Multistage-Active Starting Points for Next-Generation Antimalarials” (ACS Infect Dis, 2020).

A short description of the data set: Toxicity liver stage against HepG2, at 10uM. On the set-up: test concentration 10 uM, cell line HepG2-A16-CD81EGFP. The data set is classed as cell-based. As to conditions: human, HepG2-A16-CD81EGFP cells; read-out: INHIBITION
Put shortly:
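Uninfected HepG2-A16-CD81EGFP cells, 3 × 10^3 per well, 1536-well, plated on prespotted compound at 10 μM final, parasite-free screening media added to match infected plates; puromycin 10 μM positive, DMSO 0.5% negative; run in parallel with 48 h PbLuc assay at 37 °C, 5% CO2; viability by CellTiter-Glo luminescence, normalized to controls.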
As to `CC(C)NC(=O)c1cccc(NC(=O)CCCc2nc(C(C)C)no2)c1`, the cytotoxicity at 10 µM stood at 5.51%.
With `c1ccc(COCCN2CCc3[nH]cnc3C2c2ccoc2)cc1` (stereo not drawn) the figure was 6.62%.
With `Cn1cnnc1-c1ccnc(NCc2ccccc2)c1` the figure was -4.98%; with `CCC(C(=O)NC1CCCCC1)n1cccc(OC)c1=O` (stereo not drawn), -2.23%.
On to `CC(c1cccnc1)N(C)S(C)(=O)=O` (stereo not drawn), for which the cytotoxicity at 10 µM was -5.21%.
With `COCCn1ccc(NCc2sccc2C)n1` the figure was 5.6%; with `CN(C)c1nc(CNC(=O)N[C@H](CO)c2ccccc2)cs1`, 11.7%; with `CCc1nc(N2CCN(Cc3ncccc3C)CC2)c2cnn(C)c2n1`, -6.46%.
With `Cc1ncc(C(=O)NCCNc2ncnc3sccc23)s1` the figure was 27.6%; with `CCC(CC)c1cc(CNC(=O)N2CCN(CC)CC2)on1`, -3.26%; with `N#Cc1ccc(C(=O)N2CCc3c(COCC4CC4)cncc3C2)cc1`, -98.8%.
With `CNC(=O)c1sc2ccccc2c1C1CCN(c2nc(C)cc(C)n2)C1` (stereo not drawn) the figure was 4.93%; with `O=C1NCc2ccccc2CC12CCN(Cc1c(F)cccc1Cl)C2` (stereo not drawn), 11.2%.
Consider `Fc1ccccc1CN1CCCC2(CCN(c3ncccn3)CC2)C1`, for which the cytotoxicity at 10 µM was -132%.
With `Cn1nc(C(=O)NCc2cccnc2)c2c1CCS(=O)(=O)C2` the figure was 6.09%; with `Cc1ccc(C2COCCN2C(=O)c2ccc(C#N)cc2)o1` (stereo not drawn), -5.08%.
With `CNC(=O)c1cccc(CNC(C)c2cc(Cl)ccc2OC)c1` (stereo not drawn) the figure was 10.3%; with `Cc1cc(O)cc(C2CCCN2C(=O)c2ccncc2)n1` (stereo not drawn), 8.16%.
With `O=C(c1cnn2cc(CCO)cnc12)N1CCOC(C(F)(F)F)C1` (stereo not drawn) the figure was 3.24%; with `Cn1ncnc1CNc1ccc2c(c1)N(C(=O)OC(C)(C)C)CCC2`, 6.37%; with `CC(C)c1nn(C)c(N(C)C)c1CNCc1cccnc1N(C)C`, -8.66%.
As to `Clc1cccc(Cl)c1CNCCOc1ccccn1`, the cytotoxicity at 10 µM is -13.2%.
With `CC(O)(CNC(=O)c1cccnc1-n1cccn1)c1cccs1` (stereo not drawn) the figure was 7.9%; with `COc1ncccc1NC(=O)N(Cc1ccco1)C1CC1`, 5.25%; with `N#Cc1ccc(OC[C@]23COC[C@H]2CN(Cc2nccs2)C3)nc1`, 2.37%.
With `Cc1cnn(CC2CCN(CC(O)c3ccccc3Cl)CC2)c1` (stereo not drawn) the figure was 4.51%; with `O=C1COC2(CCN(Cc3ccco3)CC2)CN1Cc1cccnc1`, -4.25%.
With `Cc1ccc(-c2nc(CC(=O)N3CCN(c4cnccn4)CC3)cs2)o1` the figure was -13%; with `CCN(C)c1ncnc2c1CCN(C(=O)c1ccccn1)CC2`, -2.23%; with `c1cc2c(cc1CN(Cc1nc(C3CC3)no1)C1CCCC1)OCO2`, -10.6%.
Take `Cc1ccccc1-n1ncc(C(C)N)c1C` (stereo not drawn): the cytotoxicity at 10 µM was -8.23%.
For `CCn1c(CC2CCN(C(=O)C3CC(C(C)C)=NO3)CC2)nn(C)c1=O` (stereo not drawn), the cytotoxicity at 10 µM was determined as 3.72%.
With `O=C1CC2(CCN(S(=O)(=O)C3CC3)C2)CN1c1cncnc1` (stereo not drawn) the figure was -11.9%.
With `Cc1cc(N2CCC(Cc3ccccc3)CC2)nc(-c2ccncc2)n1` the figure was -2.68%; with `Cc1ccc2nc(C(=O)N3CC(c4cccnc4)C3)cn2c1`, -7.5%.
`CCn1ccc(-c2nnc(SCC(=O)NCC(C)C)n2CC)n1`: the cytotoxicity at 10 µM came out at 5.44%.
With `CC(NC(=O)NCCCn1cncn1)c1ccc(C#N)cc1` (stereo not drawn) the figure was -2.6%.
As for `COc1cc(N2CCCC(c3nccn3Cc3ccncc3)C2)ncn1` (stereo not drawn), the cytotoxicity at 10 µM was -6.82%.
For `Cc1ccc(N2CC3(CCN(Cc4nccn4C)C3)CC2=O)s1` (stereo not drawn), the cytotoxicity at 10 µM is -81.9%.
With `Cc1nc(C2CCCCN2S(C)(=O)=O)no1` (stereo not drawn) the figure was 9.23%.
Regarding `CC(C)NC(=O)CC1(Cn2cnnn2)CCCCC1`, the cytotoxicity at 10 µM is 9.54%.
Take `COc1cc(C2CC(=O)Nc3c2c(=O)[nH]n3C2CCCC2)ccc1O` (stereo not drawn): the cytotoxicity at 10 µM is -1.37%.
Consider `CCN1CC(C(=O)NCc2ccnc(-n3ccnc3C)c2)CC1=O` (stereo not drawn), for which the cytotoxicity at 10 µM is -25.5%.
With `O=c1c(Cc2ccccc2)c(O)ccn1Cc1cccs1` the figure was 10.2%; with `O=C(c1coc(COc2ccccc2F)n1)N1CCC[C@H]1CO`, 0.835%.
As for `CCc1ccc(C2COCCN2C(=O)Nc2ccc(C#N)cc2)o1` (stereo not drawn), the cytotoxicity at 10 µM is -0.0554%.
With `Cc1cc(N2CCC(O)CC2)nc(C)n1` the figure was -74.7%; with `O=C(C1CCOCC1)N1C[C@@H](F)[C@@H](OCc2nc3cc(F)ccc3[nH]2)C1`, -9.9%; with `COCCCNc1nc(CNC(C)=O)cc(-c2ccco2)n1`, -5.52%.
`Cc1noc(C)c1CN(C)C(=O)C1(NS(C)(=O)=O)CCCCC1`: the cytotoxicity at 10 µM was -11.3%.
With `O=C(c1ccoc1)N1CCCC2(CCC(=O)N2Cc2ccncc2)C1` (stereo not drawn) the figure was -3.55%; with `CC(C)c1noc(CS(=O)(=O)Cc2nc(C(C)C)no2)n1`, -7.85%; with `COc1ccccc1-c1c[nH]c(C2CCCN2)n1` (stereo not drawn), 0.276%.
Regarding `CC(=O)N(Cc1noc(C2CC2)n1)C1CCN(CC2CCOCC2)C1` (stereo not drawn), the cytotoxicity at 10 µM was found to be 1.29%.
Consider `CC(C)c1cc(C(=O)N2CCCC(c3cc(=O)nc4n3CCC4)C2)no1` (stereo not drawn), for which the cytotoxicity at 10 µM was determined as 0.983%.
For the molecule `CC(C)C(=O)NCCCn1ncc2c(Cl)cccc21`, the cytotoxicity at 10 µM was -21.6%.
With `COc1ccc(C(=O)N2CCN(CCO)CC2)c(F)c1` the figure was -3.79%; with `CNC(=O)c1cnc2c(C)csc2c1`, -22.3%; with `O[C@H]1[C@H](n2cc(-c3cncnc3)nn2)c2ccccc2C12CCNCC2`, -1.39%.
With `Cc1cc(C)n(CC2CCCN2CCS(=O)(=O)c2ccccc2)n1` (stereo not drawn) the figure was -7.23%; with `CCCc1ccc2oc(C(=O)N3CCC(O)CC3)c(C)c2c1`, 0.361%; with `Cc1nc(C)n(C2CCCN(C(=O)Cc3ccc4c(c3)CCC4)C2)n1` (stereo not drawn), -10.3%.
For `COc1ccc(C)cc1CN1CCOC(Cn2nc(C)nc2C)C1` (stereo not drawn), the cytotoxicity at 10 µM was -2.47%.
Regarding `CC[C@@H]1N(Cc2ccc(F)cc2)CCC[C@]12CCC(=O)N2CCOC`, the cytotoxicity at 10 µM is 11.5%.
With `CC(NC(=O)Nc1cccnc1N1CCOCC1)c1ccncc1` (stereo not drawn) the figure was 5.28%; with `CN(CC(N)=O)C(=O)C1Cc2cc(Cl)ccc2O1` (stereo not drawn), 2.93%; with `CC(=O)c1cccc(OCCCC(=O)N(C)CCC(F)(F)F)c1`, 4.33%.
With `COCCN(Cc1ccncc1)C(=O)C1COc2c(cccc2OC)C1` (stereo not drawn) the figure was -14.6%; with `OC1(Cn2ccc3ccncc32)CCN(Cc2ccccn2)CC1`, 2.42%.
As for `CCOCC1CN(CCOc2ccc(Cl)cc2)Cc2c1cnn2C` (stereo not drawn), the cytotoxicity at 10 µM is -109%.
With `CCCNC(=O)c1nn(CC)cc1NC(=O)c1c(C)nn(C)c1C` the figure was -7.95%; with `CCN1CC2(CC1=O)CN(C(=O)C(C)C)CCN(S(=O)(=O)CC)C2` (stereo not drawn), 16%; with `CNC(=O)NC(=O)C(C)N1CCC(c2c[nH]c3ccc(OC)cc23)CC1` (stereo not drawn), 12.5%.
Turning to `Cc1cc(C)n(C2CCCN(C(=O)c3cccc(F)c3F)C2)n1` (stereo not drawn), the cytotoxicity at 10 µM amounted to 4.35%.
With `COCCN1CCN(c2nc(C3CCCC3)nc3c2cnn3C)CC1` the figure was -1.91%; with `CC(C)NC(=O)CCN1CCC(C(=O)c2cc(F)ccc2F)CC1`, -25%; with `O=C(CN1CCc2c(ncn2C2CC2)C1)NC1CCOCC1`, -13.4%.
With `CCOCC(=O)N1C[C@H]2CC[C@@H](C1)N(Cc1ccccn1)C2=O` the figure was 10.9%; with `COc1ccc(OC)c(CNCc2ccnc(N3CCOCC3)c2)c1`, 1.27%.
With `CCC1=NOC(CNCc2cnc(-c3ccccc3C)s2)C1` (stereo not drawn) the figure was -5.92%.
Consider `COc1cc(C)c(C(C)NC(=O)NCCCn2cncn2)cc1OC` (stereo not drawn), for which the cytotoxicity at 10 µM was -16.2%.
With `CCn1cc(CN2CCCN(C(=O)CCc3cnn(C)c3)CC2)cn1` the figure was 0.153%; with `COC(=O)c1ccc(CNCc2ccn(C)n2)cc1`, -2.64%; with `CC(C)(C)C(=O)NCC(=O)Nc1cccnc1`, -4.96%.
With `CCc1n[nH]c(C2CN(C(=O)c3cncnc3CC)CCO2)n1` (stereo not drawn) the figure was -5.65%.
With `Cc1noc([C@@H]2C[C@H]3OCC[C@H]3N(Cc3sccc3C)C2)n1` the figure was -69.1%; with `Cc1nn(C)c(N(C)C)c1CNCc1ccccc1Cn1cccn1`, -8.06%; with `Cc1ccc(CCCC(=O)N2CCC(=O)Nc3cccnc32)s1`, -60.7%.
Consider `CC(C)CN1CCc2[nH]cnc2C12CCN(C(=O)c1cccnc1)CC2`, for which the cytotoxicity at 10 µM was found to be 23.4%.
Regarding `COc1ccc2c(c1)C1(CCNCC1)CC2NC1CC1` (stereo not drawn), the cytotoxicity at 10 µM was -117%.
With `COc1ccccc1-c1cc(NC(=O)CCC2CCCO2)[nH]n1` (stereo not drawn) the figure was -0.394%; with `Cn1ncc(C(=O)N2CCCC(n3cccn3)C2)c1C1CC1` (stereo not drawn), 4.98%; with `CCc1c(C(=O)N2CCNC(=O)C2)cnn1C(C)(C)C`, -20.3%.
With `CN(C)C(=O)CN1CC[C@H]2CN(S(C)(=O)=O)C[C@@H]2C1=O` the figure was -13.1%; with `CCOCC1CC2(CCN(C(=O)c3ccccn3)CC2)CO1` (stereo not drawn), -3.76%; with `O=C(NC1CCC1)[C@@H]1C[C@@H]2CCN(CCc3ccccc3)C[C@H]2O1`, -72.7%.
With `Cc1ccc(C)c(OC(C)C(=O)Nc2cccnc2)c1` (stereo not drawn) the figure was 7.39%; with `CCc1nc(C2CCCN2CCCS(N)(=O)=O)no1` (stereo not drawn), -6.66%.
